Data set [1] is described as follows: Therapeutic index, ratio of CC50 for human Hep2 cells to EC50 for inhibition of RSV long fusion protein assessed as protection against virus induced cytopathic effect in infected human Hep2 cells. The data set is classed as toxicity, cell-based. Conditions: HEp-2 cells, read-out: Ratio CC50/EC50. In short, it runs like this: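 Index computed as CC50/EC50. CC50 came from uninfected HEp-2 cells and EC50 from 50% reduction of RSV Long CPE in HEp-2 cells (MOI 0.02). Both assays ran 5 days with serially diluted compound and a CCK-8 viability read-out.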

Data set [2] is described as follows: Cytotoxicity against human Hep2 cells assessed as decrease in cell viability after 5 days by CCK8 assay. The data set is classed as cell-based. The settings on record: HEp-2 cells. In short, it runs like this: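 Uninfected HEp-2 cells, seeded at 6000 per well, were cultured 5 days with serially diluted compound alongside the CPE assay. Viability was read by CCK-8, and CC50 was the concentration cytotoxic to 50% of cells.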

A short description of data set [3]: Intrinsic clearance in mouse liver microsomes. The data set is classed as ADME, microsome. The settings on record: read-out: CLH. In short, it runs like this:
(§1)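 Intrinsic clearance was measured in human, rat or mouse liver microsomes and reported as scaled clearance.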
On the technique in general: Microsomes from liver hold many membrane-bound enzymes, among them those of drug oxidation.

The nature of data set [4]: Intrinsic clearance in human liver microsomes. The settings on record: read-out: CLH. It counts as ADME, microsome. In short, it runs like this:
as §1

Data set [5] is described as follows: Intrinsic clearance in rat liver microsomes. The data set is classed as ADME, microsome. Conditions: read-out: CLH. In short, it runs like this:
as §1

The nature of data set [6]: Solubility of the compound by LYSA. The data set is classed as physicochemical. The method in brief:
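Solubility measured by lyophilization solubility assay (LYSA), reported in μg/mL.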

Data set [7] is described as follows: Drug metabolism in rat liver microsomes assessed as oxidation. It counts as ADME, microsome.
A short description of data set [8]: Drug metabolism in rat liver microsomes assessed as dealkylation. It counts as ADME, microsome.
Data set [9] is described as follows: AUC (0 to infinity) in Wistar-Han rat at 10 mg/kg, po after 15 mins to 24 hrs by LC/MS/MS analysis. The data set is classed as ADME, organism-based. Also on record: dose 10 mg/kg, time infinity, route oral. The settings on record: in vivo.
Data set [10] in a line: Drug metabolism in mouse liver microsomes assessed as oxidation. The data set is classed as ADME, microsome.
Data set [11] in a line: AUC (0 to infinity) in Wistar-Han rat at 2 mg/kg, iv after 15 mins to 24 hrs by LC/MS/MS analysis. It counts as ADME, organism-based. The arrangement: dose 2 mg/kg, route intravenous, time infinity. The settings on record: in vivo.
The nature of data set [12]: Drug metabolism in mouse liver microsomes assessed as dealkylation. It counts as ADME, microsome.
A short description of data set [13]: Effective permeability of the compound by PAMPA. The data set is classed as ADME. The settings on record: read-out: Peff. In short, it runs like this: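 Parallel artificial membrane permeability assay, with permeability reported in 10−6 cm/s.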
A general note: In PAMPA a lipid-coated filter parts donor from acceptor wells.

A short description of data set [14]: Half life in Wistar-Han rat at 2 mg/kg, iv by LC/MS/MS analysis. The data set is classed as ADME, organism-based. The settings on record: in vivo. In short, it runs like this:
(§2)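 Single-dose PK in male Wistar rats at 2 mg/kg iv and 10 mg/kg po. Plasma clearance, Vss, iv half-life, AUC and oral bioavailability were derived.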

Data set [15] can be described thus: Oral bioavailability in Wistar-Han rat at 10 mg/kg after 15 mins to 24 hrs by LC/MS/MS analysis. The data set is classed as ADME, organism-based. The settings on record: in vivo. The method in brief: as §2
A short description of data set [16]: Volume of distribution at steady state in Wistar-Han rat at 2 mg/kg, iv after 15 mins to 24 hrs by LC/MS/MS analysis. The data set is classed as ADME, organism-based. The settings on record: in vivo, read-out: Vdss. The method in brief:
as §2

Data set [17] can be described thus: Clearance in Wistar-Han rat at 2 mg/kg, iv after 15 mins to 24 hrs by LC/MS/MS analysis. The data set is classed as ADME, organism-based. The settings on record: in vivo. In short, it runs like this:
as §2

Data set [18] is described as follows: Fraction unbound in mouse plasma. It counts as ADME, cell-free.
A short description of data set [19]: Fraction unbound in human plasma. It counts as ADME, cell-free.

Bounds are passed on as bounds.

As usually defined, the CC50 is the concentration at which the toxic effect on the cells reaches its halfway point. Regarding `Cc1ccc2nc(N3CCCc4ccccc4C3)cc(NCCN)c2c1`, the selectivity ratio in data set [1] came to 129. Moreover, in data set [2], the CC50 at 120 h was 9.4 µM.

On to `NCCCCNc1cc(N2CCc3ccccc3C2)nc2ccccc12`, for which the CC50 at 120 h in [2] was determined as 7.4 µM.

As for `NCCNc1cc(N2CCOc3ccccc3C2)nc2ccccc12`, the CLint scaled in data set [3] came out at 25 mL/min/kg; in data set [4] it was 14 mL/min/kg; in data set [5] it was 20 mL/min/kg. Besides, the selectivity ratio in data set [1] was over 43. In addition, the CC50 at 120 h in data set [2] was over 10 µM.

Broadly, the solubility is the concentration that dissolves in the medium under given conditions. By AUC(0-inf) is commonly meant total exposure, with the tail of the curve extrapolated. Lower therefore signals low exposure. What is called half-life is how long it takes for the measured level to halve. Read a low half-life as rapid decline. A word on the bioavailability: it is dose-corrected exposure relative to a reference, in per cent. What is called clearance is the volume of plasma or blood freed of the substance per unit of time. Low values mean inefficient removal, high ones efficient removal. The compound `NCCNc1cc(N2CCCc3ccccc3C2)nc2ccccc12` returned a solubility in [6] of over 460 µg/mL. The Drug metabolism entry in data set [7], in data set [8], in data set [10] and in data set [12] was “Metabolite_Detected” in each case. In addition, the values for the AUC(0-inf) in data set [9] and in data set [11] were 510 ng·h/mL and 324 ng·h/mL, respectively. The results for the CLint scaled in data set [3], in data set [4] and in [5] were 19 mL/min/kg, 10 mL/min/kg and 23 mL/min/kg, respectively. In [1], the selectivity ratio was 115. Besides, the Papp in [13] amounted to 0.99 ×10⁻⁶ cm/s. The compound further had a half-life in data set [14] of 12 h. This compound also had a bioavailability in data set [15] of 32%. For the same compound, in data set [16], the Vd is 73 to 106 L/kg. For the same compound, the CC50 at 120 h in [2] turned out to be 23 µM. This compound also gave a clearance in [17] of 89 to 106 mL/min/kg.

Consider `Cc1ccc2nc(N3CCS(=O)(=O)c4ccccc4C3)cc(NCCCCCN)c2c1`, for which, in data set [1], the selectivity ratio was determined as 778. Further, in data set [2], the CC50 at 120 h was 21 µM.

For the compound `NC(=O)NCCNc1cc(N2CCc3ccccc3C2)nc2ccccc12`, in [1], the selectivity ratio was determined as 5. Also, the CC50 at 120 h in data set [2] stood at 80 µM.

`NCC(O)CNc1cc(N2Cc3ccccc3C2)nc2ccccc12` (stereo unspecified): the CC50 at 120 h in data set [2] was 2.9 µM.

As to `COc1ccc2nc(N3CCCc4ccccc4C3)cc(NCCN)c2c1`, the selectivity ratio in [1] is 15. In addition, the CC50 at 120 h in [2] came to 4.8 µM.

Turning to `NCCCNc1cc(N2CCc3ccccc3C2)nc2ccccc12`, the selectivity ratio in [1] came to 1. Also, in data set [2], the CC50 at 120 h was found to be 8.4 µM.

Consider `Cc1ccc2nc(N3CCS(=O)(=O)c4ccccc4C3)cc(NCCCN)c2c1`, for which the selectivity ratio in data set [1] came to 21000. Also, the CC50 at 120 h in data set [2] is 21 µM.

One may read the fraction unbound as free concentration divided by total concentration. Low readings indicate little free substance, high ones much free substance. Regarding `Cc1ccc2nc(N3CCS(=O)(=O)c4ccccc4C3)cc(NCCN)c2c1`, in data set [6], the solubility was over 466 µg/mL. The fraction unbound in data set [18] was 0.08; in [19], 0.078. The CLint scaled in [3] amounted to 1 mL/min/kg; in data set [4], 5 mL/min/kg; in [5] it was 8 mL/min/kg. The selectivity ratio in data set [1] was 16500. In data set [11], this compound yielded an AUC(0-inf) of 346 ng·h/mL. For the same compound, the Papp in [13] came to 0.12 ×10⁻⁶ cm/s. This compound gave a half-life in [14] of 4.5 h. Moreover, the bioavailability in data set [15] is 0%. Further, the Vd in data set [16] turned out to be 17 L/kg. Besides, in data set [2], the CC50 at 120 h was found to be 66 µM. In data set [17], the clearance amounted to 97 mL/min/kg.

As to `CS(=O)(=O)c1ccc2nc(N3CCCc4ccccc4C3)cc(NCCN)c2c1`, the selectivity ratio in data set [1] came out at 2. Further, the CC50 at 120 h in [2] was 13 µM.

`NCCNc1cc(N2CCCc3ccccc3C2)nc2ccc(Cl)cc12`: the selectivity ratio in [1] was over 27. Further, the CC50 at 120 h in data set [2] is over 3.2 µM.

As to `Cc1ccc2nc(N3CCC(F)(F)c4ccccc4C3)cc(NCCN)c2c1`, in data set [1], the selectivity ratio was 106. Further, in data set [2], the CC50 at 120 h came to 6.6 µM.

For `OCC(O)CNc1cc(N2CCc3ccccc3C2)nc2ccccc12` (stereo unspecified), the selectivity ratio in data set [1] is 3. In addition, the CC50 at 120 h in data set [2] stood at 66 µM.

In the case of `NCCNc1cc(N2CCCc3ccccc3C2)nc2ccc(F)cc12`, the selectivity ratio in [1] stood at 5. The CC50 at 120 h in data set [2] turned out to be 8 µM.

For the compound `NCCNc1cc(N2CCc3ccccc3C2)nc2ccccc12`, the selectivity ratio in [1] was 7. Moreover, the CC50 at 120 h in [2] was found to be 15 µM.

Regarding `Cc1ccc2nc(N3CCCc4cc(F)ccc4C3)cc(NCCN)c2c1`, the CLint scaled in [3] turned out to be 31 mL/min/kg; in [4] it was 8 mL/min/kg; in data set [5], 33 mL/min/kg. Moreover, in data set [1], the selectivity ratio is over 7. The CC50 at 120 h in data set [2] is over 3.2 µM.

Regarding `NCCNc1cc(N2CCS(=O)(=O)c3ccccc3C2)nc2ccccc12`, in data set [1], the selectivity ratio worked out at 8540. Moreover, in data set [5], the CLint scaled was 3 mL/min/kg. Also, the CC50 at 120 h in data set [2] was found to be 94 µM.

Regarding `NCCNc1cc(N2CCCc3ccccc3C2)nc2cccc(Cl)c12`, the selectivity ratio in data set [1] was 3. The CC50 at 120 h in data set [2] stood at 23 µM.

Regarding `NCC(O)CNc1cc(N2CCc3ccccc3C2)nc2ccccc12` (stereo unspecified), the selectivity ratio in [1] came to 95. Further, the CC50 at 120 h in data set [2] was found to be 21 µM.

Consider `Cc1ccc2nc(N3CCCc4ccc(F)cc4C3)cc(NCCN)c2c1`, for which the CLint scaled in data set [3] is 24 mL/min/kg; in data set [4], 6 mL/min/kg; in data set [5], 160 mL/min/kg. For the same compound, the selectivity ratio in data set [1] is over 32. Moreover, the CC50 at 120 h in data set [2] was over 3.2 µM.

As for `NCCNc1cc(N2CCCc3ccccc3C2)nc2cc(Cl)ccc12`, the selectivity ratio in data set [1] came to 2. Also, the CC50 at 120 h in data set [2] came out at 7.5 µM.

Turning to `NCCNc1cc(N2CCCc3ccccc3C2)nc2c(Cl)cccc12`, the selectivity ratio in data set [1] amounted to 23. The CC50 at 120 h in data set [2] was determined as 25 µM.

Consider `NCC(O)CNc1cc(N2CCCc3ccccc3C2)nc2ccccc12` (stereo unspecified), for which the selectivity ratio in data set [1] stood at 95. Also, in data set [2], the CC50 at 120 h was found to be 21 µM.

In the case of `CC(O)CNc1cc(N2CCc3ccccc3C2)nc2ccccc12` (stereo unspecified), the CC50 at 120 h in data set [2] turned out to be 89 µM.

For `Cc1ccc2nc(N3CCS(=O)(=O)c4ccccc4C3)cc(NCCCCN)c2c1`, the selectivity ratio in data set [1] worked out at 13100. In [2], the CC50 at 120 h was found to be 92 µM.

With `NCCNc1cc(N2CCCc3ccccc3C2)nc2ccc(C(F)(F)F)cc12`, the selectivity ratio in data set [1] amounted to 6. For the same compound, in data set [2], the CC50 at 120 h stood at 6.7 µM.

For the compound `N=C(N)NCCNc1cc(N2CCc3ccccc3C2)nc2ccccc12`, the selectivity ratio in data set [1] stood at 43. Also, the CC50 at 120 h in [2] is over 100 µM.

As to `Cc1ccc2nc(N3CC(=O)Nc4ccccc4C3)cc(NCCN)c2c1`, the CLint scaled in data set [3] is 11 mL/min/kg; in [5] it was 21 mL/min/kg. The selectivity ratio in [1] stood at 177. For the same compound, the CC50 at 120 h in data set [2] was 55 µM.

`Cc1ccc2nc(N3CCNc4ccccc4C3)cc(NCCN)c2c1`: the CLint scaled in [3] turned out to be 19 mL/min/kg; in [4], 5 mL/min/kg; in data set [5], 43 mL/min/kg. Also, the selectivity ratio in data set [1] is 52. In addition, the CC50 at 120 h in [2] came to 12 µM.

Source of the values: ChEMBL document CHEMBL4152381, “Discovery of Benzoazepinequinoline (BAQ) Derivatives as Novel, Potent, Orally Bioavailable Respiratory Syncytial Virus Fusion Inhibitors” (J Med Chem, 2018).
